Our source for the IC50 and Activity values is ChEMBL document CHEMBL1138431, “Synthesis and cytotoxic activities of 4,5-diarylisoxazoles” (Bioorg Med Chem Lett, 2007).

For one experiment, the system named is HeLa. In words: Cytotoxicity against human HeLa cells. The experiment is classed as functional, cell-based. Put shortly:
(§1)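 Cells were grown under previously described culture conditions and tested in an MTT colorimetric assay.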

In experiment [1] the test system is HepG2. In words: Cytotoxicity against human HepG2 cells. The class given is functional, cell-based. The essentials: as §1
The nature of experiment [2]: Cytotoxicity against human […] cells. The class given is functional, cell-based. The essentials:
as §1

The subject of experiment [3] is HepG2. In words: Cell cycle arrest in human HepG2 cells assessed as accumulation at S phase at 10 nM after 24 hrs relative to control.
Experiment [4] deals with HepG2. The experiment in a line: Cell cycle arrest in human HepG2 cells assessed as accumulation at G2/M phase at 10 nM after 24 hrs relative to control.
Experiment [5] has as its system HepG2. In words: Cell cycle arrest in human HepG2 cells assessed as accumulation at G0/G1 phase at 10 nM after 24 hrs relative to control.

For orientation: IC50 means the concentration that inhibits the measured activity by half. Low values mean greater potency in that assay, high ones weaker potency in that assay. Regarding `COc1ccc(-c2cnoc2-c2cc(OC)c(OC)c(OC)c2)cc1N`, the IC50 worked out at 22 pM in the experiment with HeLa, 65 pM in the experiment with HepG2 [1] and 135 pM in experiment [2]. In addition, the results for the Activity with HepG2 [3], with HepG2 [4] and in the experiment on HepG2 [5] were 27.4%, 69.8% and 2.81%, respectively.
With `COc1ccc(/C=C\c2cc(OC)c(OC)c(OC)c2)cc1O` [COMBRETASTATIN A4], the IC50 was found to be 2750 pM in the experiment with HeLa, 140 pM in the experiment with HepG2 [1] and 10 pM in experiment [2]. Moreover, the Activity with HepG2 [3] was determined as 19%; in the experiment on HepG2 [4], 79.3%; in the experiment with HepG2 [5] it was 1.68%.
